46 compounds from ChEMBL document CHEMBL3603769, “1,5-Disubstituted benzimidazoles that direct cardiomyocyte differentiation from mouse embryonic stem cells” (2015) can be followed below.

The first assay can be described thus: Induction of cardiomyogenesis in mouse ESC transfected with alpha-MHC at 3 uM treated on day 2 to 4 followed by cell reseeding in normal growth media on day 6, 8 measured on day 12 by GFP reporter gene assay relative to vehicle-treated control. The class given is functional, Embryonic stem cell. The essentials:
(§1)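 αMHC-eGFP mESCs seeded in growth media without LIF, dosed at 3 or 6 μM on days 2 and 4, and fed growth media on days 6 and 8. Cultures were then fixed in 4% paraformaldehyde. Integrated intensity of αMHC-eGFP fluorescence was measured by automated imaging as fold increase over DMSO vehicle. nsRED autofluorescence was subtracted.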
Background: In a reporter assay the amount or activity of a reporter protein is the signal.
Take `Cc1nnc(Nc2ccc3c(c2)ncn3-c2ccccc2)c2ccccc12`: the “fold change (FC)” value stood at 10.

Another assay is described as follows: Induction of cardiomyogenesis in mouse ESC transfected with alpha-MHC at 0.78 to 12.5 uM treated on day 2 to 4 followed by cell reseeding in normal growth media on day 6, 8 measured on day 10 by GFP reporter gene assay relative to vehicle-treated control. The class given is functional, Embryonic stem cell. The essentials: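 mESCs stably carrying αMHC-promoter eGFP, expanded feeder-free with LIF on poly-D-lysine (5 passages), then seeded about 1000 cells/well on gelatin in growth media without LIF. From day 2, compound added in equal volume of media at 2× final (0.78–12.5 μM; 50 mM DMSO stocks). Cultures kept at 37 °C, 5% CO2, fixed in paraformaldehyde on day 9 or 10 and DAPI-stained. αMHC-eGFP fluorescence imaged automatically and expressed as fold-change over DMSO-treated cells.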
Consider `Clc1ncccc1CNc1ccc2c(c1)ncn2-c1ccccc1`, for which the “fold change (FC)” value is listed as 1.4.
`Cc1nnc(Nc2ccc3c(c2)ncn3C2CCCCC2)c2ccccc12`: the “fold change (FC)” value is 3.3.
For `COc1ccccc1-n1cnc2cc(Nc3nnc(C)c4ccccc34)ccc21`, the “fold change (FC)” value stood at 4.3.
On the same count and under the same terms, with `Cc1nnc(Nc2ccc3c(c2)ncn3C2CCOCC2)c2ccccc12` the figure was 1.6; with `Cn1cccc1CNc1ccc2c(c1)ncn2-c1ccccc1`, 1.6; with `c1ccc(-n2cnc3cc(NCc4ccco4)ccc32)cc1`, 2.2.
In the case of `Brc1ccc(CNc2ccc3c(c2)ncn3-c2ccccc2)s1`, the “fold change (FC)” value worked out at 3.1.
As to `c1ccc(-n2cnc3cc(Nc4cnccn4)ccc32)cc1`, the “fold change (FC)” value came out at 2.4.
For the compound `c1ccc(CN2CCC(CNc3ccc4c(c3)ncn4-c3ccccc3)CC2)cc1`, the “fold change (FC)” value is on record as 4.3.
Still for that read-out and setting: with `CC(=O)Nc1ccc2c(c1)ncn2-c1ccccc1` the figure was 1.2; with `CCCc1ccc(-n2cnc3cc(Nc4nnc(C)c5ccccc45)ccc32)cc1`, 0.7.
As to `COc1ccccc1-n1cnc2cc(Nc3ccccc3)ccc21`, the “fold change (FC)” value was 0.7.
For the compound `FC(F)(F)c1ccc(CNc2ccc3c(c2)ncn3-c2ccccc2)cn1`, the “fold change (FC)” value was determined as 2.9.
As for `Cc1nnc(Nc2ccc3c(c2)ncn3-c2ccccc2C(C)C)c2ccccc12`, the “fold change (FC)” value stood at 4.4.
For `Cc1nnc(Nc2ccc3c(c2)ncn3C2CC2)c2ccccc12`, the “fold change (FC)” value turned out to be 0.9.
As for `Cc1nnc(Nc2ccc3c(ccn3-c3ccccc3)c2)c2ccccc12`, the “fold change (FC)” value came to 2.
For the compound `Cc1nnc(Nc2ccc3c(c2)ncn3-c2ccc(C(F)(F)F)cc2)c2ccccc12`, the “fold change (FC)” value is recorded as 1.6.
The same measure, in the same setting: to `Cc1nnc(Nc2ccc3c(c2)ncn3C2CCN(C)CC2)c2ccccc12` belongs 4.4; to `Cc1nnc(Nc2ccc3c(c2)nc(N)n3-c2ccccc2)c2ccccc12`, 2.1; to `Cc1cccc(-n2cnc3cc(Nc4ccc(C)nn4)ccc32)c1`, 7.9.
Take `COc1cccc(-n2cnc3cc(Nc4nnc(Cl)c5ccccc45)ccc32)c1`: the “fold change (FC)” value stood at 6.7.
Take `c1ccc(-c2ccc(CNc3ccc4c(c3)ncn4-c3ccccc3)cn2)cc1`: the “fold change (FC)” value stood at 3.
For the compound `COc1ccccc1-n1cnc2cc(Nc3ccc4ccccc4c3)ccc21`, the “fold change (FC)” value stood at 3.1.
Same read-out and setting: with `COc1cccc(-n2cnc3cc(NCc4ccccc4OC)ccc32)c1` the figure was 1.7.
For `COc1ccccc1-n1cnc2cc(Nc3ncccn3)ccc21`, the “fold change (FC)” value turned out to be 1.1.
As to `COc1ccc(-n2cnc3cc(Nc4nnc(C)c5ccccc45)ccc32)cc1`, the “fold change (FC)” value is 10.
Same read-out and setting: to `COc1cccc(-n2cnc3cc(NCCc4ccccc4)ccc32)c1` belongs 1.4; to `COc1cccc(-n2cnc3cc(Nc4nnc(OC)c5ccccc45)ccc32)c1`, 7.1.
Take `COc1ccccc1-n1cnc2cc(Nc3ccccn3)ccc21`: the “fold change (FC)” value is listed as 1.5.
Still for that read-out and setting: with `COc1cccc(Nc2ccc3c(c2)ncn3-c2ccccc2OC)c1` the figure was 3.8; with `c1ccc(-n2cnc3cc(Nc4cccnc4)ccc32)cc1`, 7.8.
For `Nc1ccc2c(c1)ncn2-c1ccccc1`, the “fold change (FC)” value is reported as 3.
Regarding `Cc1nnc(Nc2ccc3c(c2)nnn3-c2ccccc2)c2ccccc12`, the “fold change (FC)” value came to 3.1.
As for `Cc1nnc(Nc2ccc3c(c2)nc(N(C)C)n3-c2ccccc2)c2ccccc12`, the “fold change (FC)” value is listed as 3.7.
On to `COc1cccc(-n2cnc3cc(NC(=O)c4ccccn4)ccc32)c1`, for which the “fold change (FC)” value stood at 1.7.
Turning to `COc1ccccc1-n1cnc2cc(Nc3nnc(C)c4ccccc34)cnc21`, the “fold change (FC)” value was 2.5.
The same measure, in the same setting: to `Cc1nnc(Nc2ccc3c(c2)ncn3-c2ccccn2)c2ccccc12` belongs 2.2; to `COc1cccc(-n2cnc3cc(Nc4nnc(-c5ccccc5)c5ccccc45)ccc32)c1`, 1; to `COc1cccc(-n2cnc3cc(Nc4nnc(Cc5ccccc5)c5ccccc45)ccc32)c1`, 2.
Consider `COc1cccc(-n2cnc3cc(Nc4nnc(C)c5ccccc45)ccc32)c1`, for which the “fold change (FC)” value amounted to 18.6.
The same measure, in the same setting: with `Cc1nnc(Nc2ccc3c(c2)ncn3C)c2ccccc12` the figure was 1.6.
For `Cc1nnc(Nc2ccc3c(c2)ncn3-c2ccccc2)c2ccccc12`, the “fold change (FC)” value was determined as 9.6.
With `Cc1nnc(Nc2ccc3c(c2)ncn3-c2ccccc2O)c2ccccc12`, the “fold change (FC)” value was found to be 2.1.
As for `Cc1nnc(Nc2ccc3c(c2)ncn3-c2cccc(C(F)(F)F)c2)c2ccccc12`, the “fold change (FC)” value came to 0.5.
Take `COc1cccc(-n2cnc3cc(Nc4nncc5ccccc45)ccc32)c1`: the “fold change (FC)” value is 13.7.
`c1ccc(-n2cnc3cc(NCc4cccs4)ccc32)cc1`: the “fold change (FC)” value is 0.75.

Another assay in a line: Induction of cardiomyogenesis in mouse ESC transfected with alpha-MHC at 6 uM treated on day 2 to 4 followed by cell reseeding in normal growth media on day 6, 8 measured on day 12 by GFP reporter gene assay relative to vehicle-treated control. The assay is classed as functional, Embryonic stem cell. The essentials: as §1
With `Cc1nnc(Nc2ccc3c(c2)ncn3-c2ccccc2)c2ccccc12`, the “fold change (FC)” value was found to be 20.

The next assay is described as follows: Induction of cardiomyogenesis in mouse ESC transfected with alphaMHC-eGFP at 6 uM treated on day 2 to 4 followed by cell reseeding in normal growth media on day 6 and 8 measured on day 12 by alpha-Actinin Alexa568-based immunohistochemical analysis relative to vehicle-treated control. The class given is functional, Embryonic stem cell. The essentials:
(§2)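 αMHC-eGFP mESCs dosed at 3 or 6 μM on days 2 and 4, then fixed at day 10 or 12 in 4% paraformaldehyde for 40 min at room temperature. Cells were permeabilized and blocked 30 min in PBS with 10% horse serum and 0.2% Triton X-100. Staining used mouse anti-α-actinin (1:200, 60 min) then donkey anti-mouse Alexa568 (1:400, with DAPI, 60 min). Integrated Alexa568 intensity was reported relative to DMSO vehicle.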
Take `Cc1nnc(Nc2ccc3c(c2)ncn3-c2ccccc2)c2ccccc12`: the “fold change (FC)” value was found to be 20.

The nature of a further assay: Induction of cardiomyogenesis in mouse ESC transfected with alphaMHC-eGFP at 3 uM treated on day 2 to 4 followed by cell reseeding in normal growth media on day 6 and 8 measured on day 12 by alpha-Actinin Alexa568-based immunohistochemical analysis relative to vehicle-treated control. The class given is functional, Embryonic stem cell. The essentials: as §2
Regarding `Cc1nnc(Nc2ccc3c(c2)ncn3-c2ccccc2)c2ccccc12`, the “fold change (FC)” value is recorded as 10.
